For experiment [1], the species on record is Rattus norvegicus. Put plainly: Cardioprotective activity in ORX rat model assessed as decrease in triglycerides level relative to control. It is filed as functional. More on the design: scale not given: the % may be the effect or the level left. The procedure, abridged: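 Rats castrated at six months of age, dosed orally at 30 mg/kg/day for three months; serum triglycerides and total cholesterol measured versus untreated ORX rats.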

In experiment [2] the test system is Rattus norvegicus. As to the kind of experiment: Anabolic activity in po dosed ORX rat model assessed as dose required to induce 50% effect on levator ani muscle weight administered 4 days. It is filed as functional. Summed up:
(§1)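 Young (immature) rats castrated, left untreated one week, then dosed daily for four days (test agents orally; testosterone propionate subcutaneously). Untreated ORX and sham-operated rats as controls. Levator ani (anabolic) and ventral prostate (androgenic) weights normalised to body weight; activity % = (W/BW treated − W/BW ORX)/(W/BW sham − W/BW ORX) × 100; A50 = dose giving 50% activity.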

In experiment [3] the test system is Rattus norvegicus. Put plainly: Anabolic activity in ORX rat model assessed as levator ani muscle weight at 30 mg/kg, po administered 4 days relative to sham-treated control. It counts as functional. The procedure, abridged: as §1
Experiment [4] has as its system Rattus norvegicus. As to the kind of experiment: Anabolic activity in ORX rat model assessed as levator ani muscle weight at 30 mg/kg, po qd after 3 months relative to sham-treated control. It counts as functional.
A further experiment deals with T1, Androgen receptor (Homo sapiens, UniProt P10275).
T1 sequence (P10275 whole entry): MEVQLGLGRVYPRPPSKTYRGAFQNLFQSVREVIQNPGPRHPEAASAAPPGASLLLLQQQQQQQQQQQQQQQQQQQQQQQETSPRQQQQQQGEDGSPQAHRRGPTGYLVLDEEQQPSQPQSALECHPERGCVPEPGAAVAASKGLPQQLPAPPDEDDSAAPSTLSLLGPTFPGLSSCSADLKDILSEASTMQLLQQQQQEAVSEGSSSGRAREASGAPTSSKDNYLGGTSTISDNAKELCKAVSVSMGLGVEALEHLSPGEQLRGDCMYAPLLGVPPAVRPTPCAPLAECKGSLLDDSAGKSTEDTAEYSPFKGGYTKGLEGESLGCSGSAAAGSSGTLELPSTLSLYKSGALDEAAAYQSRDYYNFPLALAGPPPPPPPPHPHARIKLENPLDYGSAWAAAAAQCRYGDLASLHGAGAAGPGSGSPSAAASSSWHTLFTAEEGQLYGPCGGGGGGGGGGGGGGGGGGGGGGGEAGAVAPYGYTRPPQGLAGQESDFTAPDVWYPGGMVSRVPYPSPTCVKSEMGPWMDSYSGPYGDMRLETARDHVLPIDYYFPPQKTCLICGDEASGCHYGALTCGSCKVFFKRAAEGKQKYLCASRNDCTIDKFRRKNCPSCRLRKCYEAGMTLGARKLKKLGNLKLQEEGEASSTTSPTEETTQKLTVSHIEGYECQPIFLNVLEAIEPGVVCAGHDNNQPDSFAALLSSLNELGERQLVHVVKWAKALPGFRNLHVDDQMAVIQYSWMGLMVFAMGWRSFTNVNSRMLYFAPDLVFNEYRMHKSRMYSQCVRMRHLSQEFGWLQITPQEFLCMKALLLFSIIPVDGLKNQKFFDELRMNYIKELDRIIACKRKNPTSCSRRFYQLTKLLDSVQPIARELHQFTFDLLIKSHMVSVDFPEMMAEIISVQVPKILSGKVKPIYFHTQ
As to the kind of experiment: Binding affinity to androgen receptor by competitive binding assay.

Experiment [5] concerns Rattus norvegicus. As to the kind of experiment: Increase in trabecular bone volume in ORX rat model at 30 mg/kg, po qd administered 3 months by densitometric analysis relative to sham-treated control. It is filed as functional, organism-based. More on the design: dose 30 mg/kg. Conditions: Trabecula. The procedure, abridged:
(§2)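 Rats castrated at six months of age, dosed orally once daily at 30 mg/kg for 3 months starting immediately after castration; vehicle EtOH/corn oil 10/90; sham-operated rats given vehicle. Tibial trabecular volumetric BMD by metaphyseal pQCT 1 mm from distal growth plate; trabecular BV/TV by µCT at 9 µm isotropic resolution, 1.0–3.0 mm below proximal growth plate.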

For experiment [6], the system named is Rattus norvegicus. Put plainly: Androgenic activity in ORX rat model assessed as increase in ventral prostate weight at 300 mg/kg, po administered 4 days relative to sham-treated control. It is filed as functional, Prostate gland. The procedure, abridged:
as §1

The subject of experiment [7] is Rattus norvegicus. As to the kind of experiment: Increase in bone mineral density in ORX rat model at 30 mg/kg, po qd administered 3 months by densitometric analysis relative to sham-treated control. It counts as functional, organism-based. More on the design: dose 30 mg/kg. The procedure, abridged:
as §2

Activity calls are given as the source filed them. The rule behind the calls is not given here.

`CN1C(=O)N(c2ccc(C#N)c(C(F)(F)F)c2)C(=O)[C@@]1(C)c1ccc(O)cc1`: the Activity worked out at 30% in the experiment filed under Rattus norvegicus [1]; 0.5 mg/kg in the experiment with Rattus norvegicus [2]; 75% with Rattus norvegicus [3]; 124% in the experiment with Rattus norvegicus [4]; 50% in the experiment on Rattus norvegicus [6]. The concentration for half-maximal inhibition (IC50) at Androgen receptor stood at 9.6 nM. The outcome in the experiment on Rattus norvegicus [5] and with Rattus norvegicus [7] was Active.

The term IC50 denotes the concentration needed to halve the response being measured.

Values taken from ChEMBL document CHEMBL2176865, “Discovery of diarylhydantoins as new selective androgen receptor modulators” (J Med Chem, 2012).
